Results published in ChEMBL document CHEMBL1124820, “Total synthesis of the four stereoisomers of dihexadecanoyl phosphatidylinositol and the substrate stereospecificity of human erythrocyte membrane phosphatidylinositol 4-kinase” (J Med Chem, 1990).

Tests used:
[1] = target: T1, Phosphatidylinositol 4-kinase, PI4K (Homo sapiens) (UniProt Q9BTU6+Q8TCG2+Q9UBF8+P42356); experiment: Rate of phosphorylation was determined with that of mammalian PI using human erythrocyte PI 4-kinase at 200 uM substrate; assay type: functional
T1 sequence (P42356 whole entry, looked up): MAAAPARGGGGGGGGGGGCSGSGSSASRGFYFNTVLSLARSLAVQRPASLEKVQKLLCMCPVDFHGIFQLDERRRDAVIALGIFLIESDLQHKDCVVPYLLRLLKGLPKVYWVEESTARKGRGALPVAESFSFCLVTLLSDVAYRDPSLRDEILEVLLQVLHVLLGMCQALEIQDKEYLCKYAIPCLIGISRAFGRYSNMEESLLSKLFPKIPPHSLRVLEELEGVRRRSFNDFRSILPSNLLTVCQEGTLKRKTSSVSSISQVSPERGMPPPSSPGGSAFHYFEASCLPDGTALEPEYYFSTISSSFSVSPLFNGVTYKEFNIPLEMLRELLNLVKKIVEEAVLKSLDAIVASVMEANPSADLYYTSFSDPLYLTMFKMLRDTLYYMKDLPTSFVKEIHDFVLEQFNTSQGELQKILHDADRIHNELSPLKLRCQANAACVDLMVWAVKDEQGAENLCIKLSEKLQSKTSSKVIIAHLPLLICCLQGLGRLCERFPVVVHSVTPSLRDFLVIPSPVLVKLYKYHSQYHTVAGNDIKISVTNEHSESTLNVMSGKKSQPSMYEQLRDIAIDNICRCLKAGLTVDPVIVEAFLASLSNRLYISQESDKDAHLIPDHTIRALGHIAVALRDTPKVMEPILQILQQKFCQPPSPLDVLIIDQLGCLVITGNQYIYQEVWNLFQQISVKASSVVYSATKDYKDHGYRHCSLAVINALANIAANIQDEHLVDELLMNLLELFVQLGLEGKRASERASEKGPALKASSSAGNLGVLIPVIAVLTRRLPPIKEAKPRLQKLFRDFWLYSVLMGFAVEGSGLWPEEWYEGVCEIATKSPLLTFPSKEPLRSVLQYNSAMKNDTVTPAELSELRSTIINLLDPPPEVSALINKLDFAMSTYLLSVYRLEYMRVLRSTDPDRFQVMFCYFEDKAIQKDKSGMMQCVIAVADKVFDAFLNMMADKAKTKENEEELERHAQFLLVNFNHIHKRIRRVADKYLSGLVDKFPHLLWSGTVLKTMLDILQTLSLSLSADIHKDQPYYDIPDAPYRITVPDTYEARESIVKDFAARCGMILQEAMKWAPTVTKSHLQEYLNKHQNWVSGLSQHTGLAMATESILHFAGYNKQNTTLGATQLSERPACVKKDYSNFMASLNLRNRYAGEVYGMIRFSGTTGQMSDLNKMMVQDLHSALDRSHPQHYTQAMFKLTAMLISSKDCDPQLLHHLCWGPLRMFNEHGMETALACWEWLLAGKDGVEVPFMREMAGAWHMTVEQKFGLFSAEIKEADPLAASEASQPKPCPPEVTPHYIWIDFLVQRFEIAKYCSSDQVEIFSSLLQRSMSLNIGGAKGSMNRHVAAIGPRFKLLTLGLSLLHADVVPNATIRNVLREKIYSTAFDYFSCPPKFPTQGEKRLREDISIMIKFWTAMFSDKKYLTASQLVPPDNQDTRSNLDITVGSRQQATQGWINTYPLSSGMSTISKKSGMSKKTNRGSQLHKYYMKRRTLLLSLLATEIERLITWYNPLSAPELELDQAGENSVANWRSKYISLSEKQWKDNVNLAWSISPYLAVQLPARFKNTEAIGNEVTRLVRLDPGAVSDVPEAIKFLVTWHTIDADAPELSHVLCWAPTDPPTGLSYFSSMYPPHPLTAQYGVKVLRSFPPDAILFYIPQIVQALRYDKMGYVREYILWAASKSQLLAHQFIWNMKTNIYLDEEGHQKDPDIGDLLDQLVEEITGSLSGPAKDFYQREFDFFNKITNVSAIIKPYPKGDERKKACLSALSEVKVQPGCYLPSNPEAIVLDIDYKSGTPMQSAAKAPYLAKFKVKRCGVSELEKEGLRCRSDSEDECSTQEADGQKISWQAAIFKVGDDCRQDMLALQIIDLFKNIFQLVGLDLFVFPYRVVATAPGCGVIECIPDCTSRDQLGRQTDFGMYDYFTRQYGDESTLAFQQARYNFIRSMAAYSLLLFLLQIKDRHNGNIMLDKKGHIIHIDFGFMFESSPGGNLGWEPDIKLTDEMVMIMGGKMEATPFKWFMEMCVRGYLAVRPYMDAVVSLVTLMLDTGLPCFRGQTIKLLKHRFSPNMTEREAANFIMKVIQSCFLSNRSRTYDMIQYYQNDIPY
T1 sequence (Q8TCG2 whole entry, looked up): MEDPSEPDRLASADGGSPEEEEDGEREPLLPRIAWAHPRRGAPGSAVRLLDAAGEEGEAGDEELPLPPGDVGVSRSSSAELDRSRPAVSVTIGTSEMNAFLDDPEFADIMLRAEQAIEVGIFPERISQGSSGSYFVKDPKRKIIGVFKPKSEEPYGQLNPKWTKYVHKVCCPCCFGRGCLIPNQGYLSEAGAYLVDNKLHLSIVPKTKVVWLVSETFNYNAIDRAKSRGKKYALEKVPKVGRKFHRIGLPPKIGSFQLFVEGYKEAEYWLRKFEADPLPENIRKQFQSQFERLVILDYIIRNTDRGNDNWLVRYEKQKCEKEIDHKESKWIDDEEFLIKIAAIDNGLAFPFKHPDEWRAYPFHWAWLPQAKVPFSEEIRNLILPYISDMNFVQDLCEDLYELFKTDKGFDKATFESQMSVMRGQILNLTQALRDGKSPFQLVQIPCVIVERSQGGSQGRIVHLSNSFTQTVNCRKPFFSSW
T1 sequence (Q9BTU6 whole entry, looked up): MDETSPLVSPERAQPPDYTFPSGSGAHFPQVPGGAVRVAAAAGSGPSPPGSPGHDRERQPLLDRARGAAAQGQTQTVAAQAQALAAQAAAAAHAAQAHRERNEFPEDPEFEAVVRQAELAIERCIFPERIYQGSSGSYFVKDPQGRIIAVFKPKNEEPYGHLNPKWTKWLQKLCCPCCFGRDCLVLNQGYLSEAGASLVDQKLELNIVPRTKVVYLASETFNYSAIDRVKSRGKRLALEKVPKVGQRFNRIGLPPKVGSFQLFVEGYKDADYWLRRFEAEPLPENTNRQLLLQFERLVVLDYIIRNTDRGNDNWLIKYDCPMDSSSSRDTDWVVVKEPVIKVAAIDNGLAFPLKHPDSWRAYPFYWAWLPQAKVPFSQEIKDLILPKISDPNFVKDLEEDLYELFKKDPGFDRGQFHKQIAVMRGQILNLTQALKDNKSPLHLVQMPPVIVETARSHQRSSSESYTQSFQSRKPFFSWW
T1 sequence (Q9UBF8 whole entry, looked up): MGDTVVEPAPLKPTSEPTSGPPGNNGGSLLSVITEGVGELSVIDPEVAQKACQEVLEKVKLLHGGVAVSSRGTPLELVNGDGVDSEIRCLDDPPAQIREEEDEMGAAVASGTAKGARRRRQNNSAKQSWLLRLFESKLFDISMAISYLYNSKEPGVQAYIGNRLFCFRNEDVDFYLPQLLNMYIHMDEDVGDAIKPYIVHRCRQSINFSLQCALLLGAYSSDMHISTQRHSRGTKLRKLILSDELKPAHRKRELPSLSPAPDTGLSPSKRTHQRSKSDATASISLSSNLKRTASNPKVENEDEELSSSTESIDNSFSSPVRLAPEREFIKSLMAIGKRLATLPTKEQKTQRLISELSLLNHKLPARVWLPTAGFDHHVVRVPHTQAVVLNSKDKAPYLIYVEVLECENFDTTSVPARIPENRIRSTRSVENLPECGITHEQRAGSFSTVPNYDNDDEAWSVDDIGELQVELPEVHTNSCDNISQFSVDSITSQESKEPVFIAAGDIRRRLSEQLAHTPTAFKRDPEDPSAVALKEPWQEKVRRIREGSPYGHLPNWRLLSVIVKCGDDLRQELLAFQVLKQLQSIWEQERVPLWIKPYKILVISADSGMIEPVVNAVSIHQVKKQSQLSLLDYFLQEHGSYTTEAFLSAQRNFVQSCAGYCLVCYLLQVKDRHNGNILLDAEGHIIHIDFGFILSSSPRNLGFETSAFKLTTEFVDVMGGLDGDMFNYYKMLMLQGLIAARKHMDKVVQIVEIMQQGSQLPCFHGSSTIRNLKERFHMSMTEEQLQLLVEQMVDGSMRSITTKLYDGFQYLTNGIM
In short: (§1)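 Enzyme was extracted with Triton X-100 from human erythrocyte membranes and purified about 90-fold. Substrate at 200 μM final was tested in mixed micelles with 0.3% Triton X-100, 100 μM [γ-32P]ATP, 15 mM MgCl2, 1 mM EGTA, 1 mM DTT, 0.1 M NaCl and 50 mM HEPES pH 7.4 at 30 °C. Reactions were stopped with acidified CHCl3/MeOH, and organic-phase 32P was counted. Rates were expressed relative to mammalian PI, triplicate, mean ± SE.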

[2] = target: T1, Phosphatidylinositol 4-kinase, PI4K (Homo sapiens); experiment: Percent relative rate of phosphorylation was determined using human erythrocyte PI 4-kinase; assay type: functional; in short: as §1

Compound	Rate of formation [1] [pmol/min]	Relative rate [2] [%]
CCCCC/C=C/C/C=C/C/C=C/C/C=C/CCCC(=O)OC(COC(=O)CCCCCCCCCCCCCCCCC)COP(=O)(O)OC1C(O)C(O)C(O)C(O)C1O (stereo not given)	23.5	100
CCCCCCCCCCCCCCCC(=O)OCC(COP(=O)(O)OC1C(O)C(O)C(O)C(O)C1O)OC(=O)CCCCCCCCCCCCCCC (stereo in doubt; 10a)	24.9	106
CCCCCCCCCCCCCCCC(=O)OCC(COP(=O)(O)OC1C(O)C(O)C(O)C(O)C1O)OC(=O)CCCCCCCCCCCCCCC (stereo in doubt; 10b)	23.5	100
CCCCCCCCCCCCCCCC(=O)OCC(COP(=O)(O)OC1C(O)C(O)C(O)C(O)C1O)OC(=O)CCCCCCCCCCCCCCC (stereo in doubt; 10c)	1.01	4.3
CCCCCCCCCCCCCCCC(=O)OCC(COP(=O)(O)OC1C(O)C(O)C(O)C(O)C1O)OC(=O)CCCCCCCCCCCCCCC (stereo in doubt; 10d)	0.76	3.2
